Test results: ChEMBL document CHEMBL4304758, “Development of Peptide-Based Sirtuin Defatty-Acylase Inhibitors Identified by the Fluorescence Probe, SFP3, That Can Efficiently Measure Defatty-Acylase Activity of Sirtuin” (J Med Chem, 2019)
Structures can show the parent of a compound that is named as a salt. Active and inactive are the calls of the source. No cut-off for these calls is given here. Residues, ends and D or L forms follow the SMILES beside them. *: point of attachment. Phenylacetyl(4-E-phenylazo) = O=C(Cc1ccc(/N=N/c2ccccc2)cc1)*; X5 = CCN(CC)c1ccc(/N=N/c2ccc(CC(=O)*)cc2)cc1; X3 = CN(C)c1ccc(/N=N/c2ccc(CCC(=O)*)cc2)cc1; X2 = CN(C)c1ccc(/N=N/c2ccc(C(=O)*)cc2)cc1; Tfa = O=C(C(F)(F)F)*

Columns and labels:
[1] = target: NAD-dependent protein deacylase sirtuin-6 (Homo sapiens) (UniProt Q8N6T7); experiment: Inhibition of recombinant human N-terminal polyhis-tagged SIRT6 (1 to 355 residues) defatty-acylase activity expressed in Escherichia coli at 2 uM using SFP3 as substrate measured at 5 mins interval for 60 mins in presence of NAD+ by fluorescence assay relative to control
NAD-dependent protein deacylase sirtuin-6 (Homo sapiens), sequence (Q8N6T7 whole entry, the tested form may be a part): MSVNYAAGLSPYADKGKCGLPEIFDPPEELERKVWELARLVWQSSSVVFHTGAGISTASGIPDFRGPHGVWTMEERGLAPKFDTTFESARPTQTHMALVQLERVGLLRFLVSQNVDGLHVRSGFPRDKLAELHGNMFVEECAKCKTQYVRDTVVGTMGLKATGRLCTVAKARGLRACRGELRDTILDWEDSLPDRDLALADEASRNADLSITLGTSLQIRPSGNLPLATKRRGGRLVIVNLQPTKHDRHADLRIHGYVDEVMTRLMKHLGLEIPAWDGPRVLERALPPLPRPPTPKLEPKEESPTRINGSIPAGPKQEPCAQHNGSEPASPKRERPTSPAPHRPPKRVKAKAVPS

[2] = target: T1, NAD-dependent protein deacetylase sirtuin-2 (Homo sapiens) (UniProt Q8IXJ6); experiment: Inhibition of recombinant human SIRT2 demyristoylase activity at 1 uM using p53(Myr)-AMC as substrate measured after 3 hrs in presence of NAD+ and trypsin by fluorescence assay relative to control
T1 sequence (whole entry): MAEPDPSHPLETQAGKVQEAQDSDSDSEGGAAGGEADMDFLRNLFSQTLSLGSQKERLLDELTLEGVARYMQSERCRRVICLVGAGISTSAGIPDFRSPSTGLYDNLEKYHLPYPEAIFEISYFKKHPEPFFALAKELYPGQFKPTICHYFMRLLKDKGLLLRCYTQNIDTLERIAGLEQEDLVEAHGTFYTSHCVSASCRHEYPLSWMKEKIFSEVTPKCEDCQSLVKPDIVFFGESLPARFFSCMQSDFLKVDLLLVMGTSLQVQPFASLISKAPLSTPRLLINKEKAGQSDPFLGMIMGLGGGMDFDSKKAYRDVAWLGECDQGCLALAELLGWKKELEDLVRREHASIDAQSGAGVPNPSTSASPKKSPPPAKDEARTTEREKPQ

[3] = target: T2, NAD-dependent protein deacetylase sirtuin-3, mitochondrial (Homo sapiens) (UniProt Q9NTG7); experiment: Inhibition of recombinant human SIRT3 (118 to 399 residues) defatty-acylase activity expressed in Escherichia coli at 2 uM using SFP3 as substrate measured at 5 mins interval for 60 mins in presence of NAD+ by fluorescence assay relative to control
T2 sequence (whole entry): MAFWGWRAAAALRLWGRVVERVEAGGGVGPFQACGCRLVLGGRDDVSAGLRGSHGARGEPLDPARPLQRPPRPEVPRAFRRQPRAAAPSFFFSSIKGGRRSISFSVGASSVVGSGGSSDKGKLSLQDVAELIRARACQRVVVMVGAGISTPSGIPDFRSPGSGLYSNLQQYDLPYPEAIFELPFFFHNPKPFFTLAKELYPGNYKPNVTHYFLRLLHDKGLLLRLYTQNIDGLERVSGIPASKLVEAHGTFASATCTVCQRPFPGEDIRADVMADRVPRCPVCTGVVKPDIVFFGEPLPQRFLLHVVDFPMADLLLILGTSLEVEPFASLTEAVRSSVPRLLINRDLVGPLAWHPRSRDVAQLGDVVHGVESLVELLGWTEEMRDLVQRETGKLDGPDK
How it was run: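 SIRT3 at 60 nM final with 2.5 μM SFP3 and 500 μM NAD⁺ in Tris-HCl pH 8.0, 150 mM NaCl, 1 mM DTT, 0.05% Triton X-100. Final DMSO 0.2%, or 0.5% for AGK2/NAM. Fluorescence Ex 485/Em 535 nm every 5 min for 60 min at 37 °C. n = 3.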

[4] = target: T2, NAD-dependent protein deacetylase sirtuin-3, mitochondrial (Homo sapiens); experiment: Inhibition of recombinant human SIRT3 (118 to 399 residues) demyristoylase activity expressed in Escherichia coli at 1 uM using p53(Myr)-AMC as substrate measured after 3 hrs in presence of NAD+ and trypsin by fluorescence assay relative to control
How it was run: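 SIRT3 at 120 nM with 50 μM p53(Myr)-AMC and 500 μM NAD⁺ in Tris-HCl pH 8.0/NaCl/DTT/Triton buffer, 0.5% DMSO, 3 h at room temperature. Trypsin (100 nM) plus nicotinamide (1 mM) then added. Fluorescence Ex 355/Em 460 nm every 5 min for 20 min at 37 °C. n = 3.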

[5] = target: T1, NAD-dependent protein deacetylase sirtuin-2 (Homo sapiens); experiment: Inhibition of recombinant human SIRT2 defatty-acylase activity at 2 uM using SFP3 as substrate measured at 5 mins interval for 60 mins in presence of NAD+ by fluorescence assay relative to control
[6] = target: T3, NAD-dependent protein deacetylase sirtuin-1 (Homo sapiens) (UniProt Q96EB6); experiment: Inhibition of recombinant human C-terminal His6-tagged SIRT1 (Met1 to Ser747 residues) defatty-acylase activity expressed in Escherichia coli at 2 uM using SFP3 as substrate measured at 5 mins interval for 60 mins in presence of NAD+ by fluorescence assay relative to control
T3 sequence (whole entry): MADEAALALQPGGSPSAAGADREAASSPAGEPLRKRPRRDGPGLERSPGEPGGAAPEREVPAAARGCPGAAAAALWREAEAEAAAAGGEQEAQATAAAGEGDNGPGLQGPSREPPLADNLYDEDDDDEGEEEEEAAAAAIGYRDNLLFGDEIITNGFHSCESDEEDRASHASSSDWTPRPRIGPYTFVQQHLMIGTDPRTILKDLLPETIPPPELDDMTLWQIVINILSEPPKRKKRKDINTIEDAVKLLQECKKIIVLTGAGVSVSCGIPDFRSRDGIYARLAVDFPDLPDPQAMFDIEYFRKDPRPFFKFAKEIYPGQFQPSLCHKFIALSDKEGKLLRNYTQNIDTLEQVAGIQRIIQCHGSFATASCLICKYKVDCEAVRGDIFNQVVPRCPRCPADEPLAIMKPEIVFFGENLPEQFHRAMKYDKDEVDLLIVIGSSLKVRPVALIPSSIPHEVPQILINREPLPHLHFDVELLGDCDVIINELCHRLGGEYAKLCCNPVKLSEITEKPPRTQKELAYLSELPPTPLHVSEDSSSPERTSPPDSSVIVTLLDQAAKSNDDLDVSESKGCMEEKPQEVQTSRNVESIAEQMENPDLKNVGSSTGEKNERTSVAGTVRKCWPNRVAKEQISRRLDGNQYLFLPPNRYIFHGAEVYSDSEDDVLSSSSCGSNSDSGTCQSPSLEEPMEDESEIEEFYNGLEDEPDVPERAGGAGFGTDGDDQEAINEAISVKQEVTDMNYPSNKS

[7] = target: T3, NAD-dependent protein deacetylase sirtuin-1 (Homo sapiens); experiment: Inhibition of recombinant human C-terminal His6-tagged SIRT1 (Met1 to Ser747 residues) demyristoylase activity expressed in Escherichia coli at 1 uM using p53(Myr)-AMC as substrate measured after 3 hrs in presence of NAD+ and trypsin by fluorescence assay relative to control
How it was run: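 SIRT1 at 14 nM final with 50 μM p53(Myr)-AMC and 500 μM NAD⁺ in Tris-HCl pH 8.0/NaCl/DTT/Triton buffer, 0.5% DMSO, 3 h at room temperature. Trypsin (100 nM final) plus nicotinamide (1 mM final) then added. Fluorescence Ex 355/Em 460 nm read every 5 min for 20 min at 37 °C. n = 3.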

[8] = target: T1, NAD-dependent protein deacetylase sirtuin-2 (Homo sapiens); experiment: Time-dependent inhibition of recombinant human SIRT2 defatty-acylase activity at 62.5 to 1000 nM using SFP3 as substrate measured at 5 mins interval for 60 mins in presence of NAD+ by fluorescence assay
[9] = target: T1, NAD-dependent protein deacetylase sirtuin-2 (Homo sapiens); experiment: Inhibition of recombinant human SIRT2 deacylation activity using H4K16-Ac as substrate measured after 30 mins in presence of NAD+ by HPLC analysis
How it was run: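 H4K16-Ac peptide at 100 μM with 500 μM NAD⁺ and 175 nM SIRT2 in Tris-HCl pH 8.0/NaCl/Triton buffer lacking DTT, 0.5% DMSO, 30 min at 37 °C. Inhibitors at 0.01–10 μM. Stopped with HCl in MeOH. Deacetylated product quantified by reversed-phase HPLC at 280 nm.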

[10] = target: T1, NAD-dependent protein deacetylase sirtuin-2 (Homo sapiens); experiment: Inhibition of recombinant human SIRT2 demyristoylase activity using H4K16-Myr as substrate measured after 2 hrs in presence of NAD+ by HPLC analysis
How it was run: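 H4K16-Myr at 100 μM with 500 μM NAD⁺ and 175 nM SIRT2 in Tris-HCl pH 8.0/NaCl/Triton buffer without DTT, 0.5% DMSO, 2 h at 37 °C. Inhibitors at 0.1–10 μM; AGK2 at 50 μM, NAM at 500 μM. Stopped with HCl/MeOH. Demyristoylated H4K16 product measured by HPLC at 280 nm. Percent inhibition, n = 3.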

HeLa = experiment: Cytotoxicity against human HeLa cells assessed as reduction in cell viability at 50 uM measured after 72 hrs by CCK8 assay; format: functional, cell-based
How it was run: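 HeLa cells, 1.0 × 10⁴ per well on PLL-coated plates, grown overnight in DMEM with 10% FBS and penicillin/streptomycin, 37 °C, 5% CO₂. Compounds added in DMEM (2% DMSO stock), range 1.56–50 μM final, for 72 h. CCK-8 reagent then 2 h at 37 °C, absorbance read at 450 nm. DMSO control.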

| Structure (SMILES) | inhibition [1] [%] | inhibition [2] [%] | inhibition [3] [%] | inhibition [4] [%] | inhibition [5] [%] | inhibition [6] [%] | inhibition [7] [%] | TDI [8] | inhibition [9] | inhibition [10] | Activity (HeLa) |
| --- | --- | --- | --- | --- | --- | --- | --- | --- | --- | --- | --- |
| Cc1cc(C)nc(SCC(=O)Nc2ncc(Cc3cccc4ccccc34)s2)n1 | -2.2 | – | – | – | – | – | – | – | – | – | – |
| C[C@H](NC(=O)[C@H](CCCCNC(=O)Cc1ccc(/N=N/c2ccc(O)cc2)cc1)NC(=O)OCc1ccccc1)C(N)=O | 3.8 | 5.3 | 5.9 | 2.6 | 18 | 8.8 | 20 | – | – | – | – |
| CC[C@H](C)[C@H](NC(=O)[C@H](CCCNC(=N)N)NC(C)=O)C(=O)N[C@@H](CCCCNC(=O)CCc1ccc(/N=N/c2ccc(N(C)C)cc2)cc1)C(=O)N[C@@H](CCCNC(=N)N)C(=O)N[C@@H](Cc1ccc(O)cc1)C(N)=O (Ac-RIK(X3)RY-NH2) | 13 | 23 | – | 11 | – | – | 42 | inactive | – | – | – |
| CC[C@H](C)[C@H](NC(=O)[C@H](CCCNC(=N)N)NC(C)=O)C(=O)N[C@@H](CCCCNC(=O)c1ccc(/N=N/c2ccc(N(C)C)cc2)cc1)C(=O)N[C@@H](CCCNC(=N)N)C(=O)N[C@@H](Cc1ccc(O)cc1)C(N)=O (Ac-RIK(X2)RY-NH2) | 13 | – | – | 34 | – | 22 | 42 | inactive | – | – | – |
| C[C@H](NC(=O)[C@H](CCCCNC(=O)Cc1ccc(/N=N/c2ccc(OCc3ccccc3)cc2)cc1)NC(=O)OCc1ccccc1)C(N)=O | -7.4 | 3.2 | -0.08 | 5.6 | 13 | 1.3 | 2.8 | – | – | – | – |
| CC[C@H](C)[C@H](NC(=O)[C@H](CCCNC(=N)N)NC(C)=O)C(=O)N[C@@H](CCCCNC(=O)C(F)(F)F)C(=O)N[C@@H](CCCNC(=N)N)C(=O)N[C@@H](Cc1ccc(O)cc1)C(N)=O (Ac-RIK(Tfa)RY-NH2) | 3.1 | – | – | 58 | – | 16 | 32 | – | – | – | – |
| CC[C@H](C)[C@H](NC(=O)[C@@H](NC(=O)[C@H](CCCCNC(=O)Cc1ccc(/N=N/c2ccccc2)cc1)NC(=O)[C@H](CC(=O)O)NC(=O)[C@H](CO)NC(C)=O)[C@@H](C)O)C(N)=O (Ac-SDK(Phenylacetyl(4-E-phenylazo))TI-NH2) | 2.6 | 17 | 14 | 5.6 | – | 18 | 31 | – | – | – | – |
| CC[C@H](C)[C@H](NC(=O)[C@H](CCCNC(=N)N)NC(C)=O)C(=O)N[C@@H](CCCCNC(=O)Cc1ccc(/N=N/c2ccccc2)cc1)C(=O)N[C@@H](CCCNC(=N)N)C(=O)N[C@@H](Cc1ccc(O)cc1)C(N)=O (Ac-RIK(Phenylacetyl(4-E-phenylazo))RY-NH2) | 32 | – | – | – | – | – | – | – | Dose-dependent effect | Dose-dependent effect | inactive |
| CCCCCCCCCCCCCC(=S)NCCCC[C@H](NC(=O)OCc1ccccc1)C(=O)Nc1ccccc1 | -3.3 | – | -0.9 | -1.2 | – | 0.81 | 2.7 | – | – | – | Active |
| C[C@H](NC(=O)[C@H](CCCCNC(=O)Cc1ccc(/N=N/c2ccc(OCCc3ccccc3)cc2)cc1)NC(=O)OCc1ccccc1)C(N)=O | -0.32 | 2.9 | 7 | -0.13 | 1.4 | 2 | 6.3 | – | – | – | – |
| CC[C@H](C)[C@H](NC(C)=O)C(=O)N[C@@H](CCCCNC(=O)Cc1ccc(/N=N/c2ccccc2)cc1)C(=O)N[C@@H](CCCNC(=N)N)C(N)=O | 28 | – | – | – | – | – | – | – | – | – | – |
| CC[C@H](C)[C@H](NC(=O)[C@H](CCCNC(=N)N)NC(C)=O)C(=O)N[C@@H](CCCCNC(=O)Cc1ccc(/N=N/c2ccc(N(CC)CC)cc2)cc1)C(=O)N[C@@H](CCCNC(=N)N)C(=O)N[C@@H](Cc1ccc(O)cc1)C(N)=O (Ac-RIK(X5)RY-NH2) | 28 | – | – | – | – | – | – | – | – | – | – |
| CC[C@H](C)[C@H](NC(=O)[C@H](CCCCNC(=O)Cc1ccc(/N=N/c2ccccc2)cc1)NC(=O)[C@@H](NC(C)=O)C(C)C)C(=O)N[C@@H](CCCCN)C(=O)N[C@@H](CCCCN)C(N)=O (Ac-VK(Phenylacetyl(4-E-phenylazo))IKK-NH2) | 0.64 | – | – | – | – | – | – | – | – | – | – |
| CC[C@H](C)[C@H](NC(=O)[C@@H](NC(=O)[C@H](CCCCNC(=O)c1ccc(/N=N/c2ccc(N(C)C)cc2)cc1)NC(=O)[C@H](CC(=O)O)NC(=O)[C@H](CO)NC(C)=O)[C@@H](C)O)C(N)=O (Ac-SDK(X2)TI-NH2) | 11 | 2 | 10 | -1.1 | 7.8 | 8.9 | 3.2 | – | – | – | – |
